What all share (assay type): functional
Assay [1] relates to Mythimna separata. As to the kind of experiment: Stomach toxicity against Mythimna separata (Oriental armyworm) fourth-instar larvae reared on compound pre-treated corn leaves assessed as insect mortality at 2.5 mg/kg measured 4 days post compound treatment.
For assay [2], the system named is Mythimna separata. As to the kind of experiment: Stomach toxicity against Mythimna separata (Oriental armyworm) fourth-instar larvae reared on compound pre-treated corn leaves assessed as insect mortality at 5 mg/kg measured 4 days post compound treatment.
The test system of assay [3] is Mythimna separata. As to the kind of experiment: Stomach toxicity against Mythimna separata (Oriental armyworm) fourth-instar larvae reared on compound pre-treated corn leaves assessed as insect mortality at 10 mg/kg measured 4 days post compound treatment.
Assay [4] concerns Mythimna separata. The experiment in a line: Stomach toxicity against Mythimna separata (Oriental armyworm) fourth-instar larvae reared on compound pre-treated corn leaves assessed as insect mortality at 50 mg/kg measured 4 days post compound treatment.
Assay [5] relates to Mythimna separata. The experiment in a line: Stomach toxicity against Mythimna separata (Oriental armyworm) fourth-instar larvae reared on compound pre-treated corn leaves assessed as insect mortality at 25 mg/kg measured 4 days post compound treatment.
Assay [6] relates to Spodoptera litura. The experiment in a line: Contact toxicity against Spodoptera litura fourth-instar larvae exposed to compound on thoracic tergite region assessed as insect mortality measured 48 hr post compound treatment. The essentials: (§1)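 Topical application: each fourth-instar larva received 1 µL of acetone dilution on the thoracic tergite via automatic microapplicator; five to seven concentrations. Acetone-only control. Usually 40 insects per dose, four replicates. Larvae returned to standard rearing at 25 ± 1 °C. Mortality read 48 h after treatment, Abbott-corrected, and LD50 (median lethal dose) derived.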

Assay [7] deals with Spodoptera litura. The experiment in a line: Stomach toxicity against Spodoptera litura third-instar larvae reared on compound pre-treated cabbage leaves assessed as insect mortality measured 3 days post compound treatment. In a few lines:
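Leaf-dip: cabbage leaf discs (5 cm × 3 cm) dipped 3 s in test solution, air-dried, placed singly in 80 cm³ boxes. Five third-instar larvae per disc. Water- and acetone-treated leaves as controls. Held at 25 ± 1 °C. Mortality scored on a dead/alive basis 3 days after treatment and Abbott-corrected.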

Another assay deals with Ostrinia furnacalis. The experiment in a line: Contact toxicity against Ostrinia furnacalis (Asian corn borer) fourth-instar larvae exposed to compound on thoracic tergite region assessed as insect mortality measured 48 hr post compound treatment. The essentials: as §1
The test system of another assay is Helicoverpa armigera. The experiment in a line: Contact toxicity against Helicoverpa armigerafourth-instar larvae exposed to compound on thoracic tergite region assessed as insect mortality measured 48 hr post compound treatment. In a few lines: as §1

Values after ≈ are worked out from the molar mass of the structure shown.

As usually defined, the mortality is the share of the test organisms that died. `Cc1cc(C)cc(C(=O)N(N(SOc2ccc(Cl)cc2)C(=O)c2ccc3c(c2C)OC(C)C3)C(C)(C)C)c1` (stereo not drawn): the mortality at 2.5 mg/kg with Mythimna separata [1] came to 90%. The mortality at 5 mg/kg in the assay on Mythimna separata [2] worked out at 100%.

For the compound `CC(C)(C)N(NC(=O)c1ccccc1)C(=O)c1ccccc1` [RH-5849], in the assay with Mythimna separata [3], the mortality at 10 mg/kg came to 0%. Besides, the mortality at 50 mg/kg in the assay on Mythimna separata [4] turned out to be 100%. In the assay with Mythimna separata [5], the mortality at 25 mg/kg is 70%.

For `CCc1ccc(C(=O)N(N(SOc2ccc(Br)cc2)C(=O)c2cc(C)cc(C)c2)C(C)(C)C)cc1`, the mortality at 2.5 mg/kg in the assay on Mythimna separata [1] is 50%. In addition, in the assay on Mythimna separata [2], the mortality at 5 mg/kg came to 100%.

Consider `CCc1ccc(C(=O)N(N(SOc2ccccc2C)C(=O)c2cc(C)cc(C)c2)C(C)(C)C)cc1`, for which the mortality at 2.5 mg/kg in the assay on Mythimna separata [1] is 60%. In addition, the mortality at 5 mg/kg in the assay with Mythimna separata [2] is 100%.

On to `CCc1ccc(C(=O)N(N(SOc2ccc(C)c(C)c2)C(=O)c2cc(C)cc(C)c2)C(C)(C)C)cc1`, for which the mortality at 2.5 mg/kg in the assay with Mythimna separata [1] is 10%. Besides, the mortality at 5 mg/kg in the assay with Mythimna separata [2] was determined as 70%.

Regarding `CCc1ccc(C(=O)N(N(SOc2ccccc2OC)C(=O)c2cc(C)cc(C)c2)C(C)(C)C)cc1`, the mortality at 2.5 mg/kg in the assay with Mythimna separata [1] came out at 80%. In addition, in the assay on Mythimna separata [2], the mortality at 5 mg/kg is 90%.

For the compound `Cc1ccc(OSN(C(=O)c2ccccc2)N(C(=O)c2ccccc2)C(C)(C)C)cc1`, in the assay on Mythimna separata [3], the mortality at 10 mg/kg came out at 10%. Further, the mortality at 50 mg/kg in the assay with Mythimna separata [4] amounted to 100%. In the assay with Mythimna separata [5], the mortality at 25 mg/kg was 80%.

As for `CCc1ccc(C(=O)N(N(SOc2ccccc2Br)C(=O)c2cc(C)cc(C)c2)C(C)(C)C)cc1`, the mortality at 2.5 mg/kg in the assay on Mythimna separata [1] worked out at 30%. In addition, in the assay with Mythimna separata [2], the mortality at 5 mg/kg came to 100%.

In the case of `CCc1ccc(C(=O)N(N(SOc2ccc(OC)cc2)C(=O)c2cc(C)cc(C)c2)C(C)(C)C)cc1`, the mortality at 2.5 mg/kg in the assay on Mythimna separata [1] stood at 80%. Besides, the mortality at 5 mg/kg in the assay with Mythimna separata [2] amounted to 100%.

As to `CCc1ccc(C(=O)N(N(SOc2cccc(C)c2)C(=O)c2cc(C)cc(C)c2)C(C)(C)C)cc1`, the mortality at 2.5 mg/kg in the assay on Mythimna separata [1] was 70%. Also, in the assay with Mythimna separata [2], the mortality at 5 mg/kg came to 95%.

Regarding `CCc1ccc(C(=O)N(N(SOc2ccc(C)cc2)C(=O)c2cc(C)cc(C)c2)C(C)(C)C)cc1`, the mortality at 2.5 mg/kg with Mythimna separata [1] amounted to 30%. For the same compound, in the assay with Mythimna separata [2], the mortality at 5 mg/kg amounted to 100%.

As to `CCc1ccc(C(=O)N(N(SOc2ccc(C(=O)OC)cc2)C(=O)c2cc(C)cc(C)c2)C(C)(C)C)cc1`, the mortality at 2.5 mg/kg in the assay with Mythimna separata [1] is 100%. Further, the mortality at 5 mg/kg with Mythimna separata [2] was found to be 100%.

Turning to `Cc1cc(C)cc(C(=O)N(NC(=O)c2ccc3c(c2C)OC(C)C3)C(C)(C)C)c1` (stereo not drawn) [FUXIAN], the mortality at 2.5 mg/kg in the assay on Mythimna separata [1] was 90%. In addition, the mortality at 5 mg/kg in the assay with Mythimna separata [2] turned out to be 100%.

For the compound `CCc1ccc(C(=O)N(N(SOc2ccccc2C(=O)OC)C(=O)c2cc(C)cc(C)c2)C(C)(C)C)cc1`, the mortality at 2.5 mg/kg with Mythimna separata [1] was found to be 60%. Also, in the assay on Mythimna separata [2], the mortality at 5 mg/kg turned out to be 100%.

Consider `CC(C)(C)N(NC(=O)c1ccc(Cl)cc1)C(=O)c1ccccc1` [HALOFENOZIDE], for which the mortality at 2.5 mg/kg in the assay with Mythimna separata [1] was determined as 10%. Also, the mortality at 50 mg/kg with Mythimna separata [4] was 100%. In addition, the mortality at 5 mg/kg in the assay on Mythimna separata [2] came out at 70%.

Turning to `CCc1ccc(C(=O)N(N(SOc2ccc(-c3ccccc3)cc2)C(=O)c2cc(C)cc(C)c2)C(C)(C)C)cc1`, in the assay with Mythimna separata [1], the mortality at 2.5 mg/kg amounted to 90%. The mortality at 5 mg/kg with Mythimna separata [2] was determined as 100%.

Broadly, the LD50 is the dose expected to kill half of the subjects tested. By LC50 is commonly meant the concentration lethal to half of the exposed cells or organisms. With `CCc1ccc(C(=O)NN(C(=O)c2cc(C)cc(C)c2)C(C)(C)C)cc1` [TEBUFENOZIDE], the mortality at 2.5 mg/kg in the assay with Mythimna separata [1] was 55%. Further, the figures for the LD50 in the assay with Spodoptera litura [6], in the assay on Ostrinia furnacalis and with Helicoverpa armigera were 527 mg/kg, 59.4 mg/kg and 1310 mg/kg, respectively. In addition, in the assay with Mythimna separata [3], the mortality at 10 mg/kg turned out to be 100%. Also, in the assay with Mythimna separata [2], the mortality at 5 mg/kg is 95%. Further, in the assay on Spodoptera litura [7], the LC50 came to 11.2 µg/mL (≈ 31.7 µM).

Regarding `CCc1ccc(C(=O)N(N(SOc2cccc(C(=O)OC)c2)C(=O)c2cc(C)cc(C)c2)C(C)(C)C)cc1`, the mortality at 2.5 mg/kg in the assay on Mythimna separata [1] was determined as 80%. The mortality at 5 mg/kg in the assay on Mythimna separata [2] came out at 90%.

On to `CCc1ccc(C(=O)N(N(SOc2c(Cl)cc(Cl)cc2Cl)C(=O)c2cc(C)cc(C)c2)C(C)(C)C)cc1`, for which the mortality at 2.5 mg/kg with Mythimna separata [1] turned out to be 50%. Also, the mortality at 5 mg/kg with Mythimna separata [2] stood at 90%.

For the compound `CC(C)(C)N(C(=O)c1ccccc1)N(SOc1ccc(Cl)cc1)C(=O)c1ccccc1`, the mortality at 10 mg/kg in the assay with Mythimna separata [3] turned out to be 0%. Further, the mortality at 50 mg/kg in the assay on Mythimna separata [4] turned out to be 100%. The mortality at 25 mg/kg in the assay on Mythimna separata [5] came out at 100%.

Turning to `CCc1ccc(C(=O)N(N(SOc2cccc(Cl)c2)C(=O)c2cc(C)cc(C)c2)C(C)(C)C)cc1`, the mortality at 2.5 mg/kg with Mythimna separata [1] is 80%. Besides, in the assay on Mythimna separata [2], the mortality at 5 mg/kg came out at 90%.

Take `CCc1ccc(C(=O)N(N(SOc2ccc(Cl)cc2Cl)C(=O)c2cc(C)cc(C)c2)C(C)(C)C)cc1`: the mortality at 2.5 mg/kg in the assay with Mythimna separata [1] is 40%. In addition, the mortality at 5 mg/kg in the assay with Mythimna separata [2] amounted to 90%.

With `COc1cccc(C(=O)N(N(SOc2ccc(Cl)cc2)C(=O)c2cc(C)cc(C)c2)C(C)(C)C)c1C`, the mortality at 2.5 mg/kg with Mythimna separata [1] was 100%. For the same compound, the mortality at 5 mg/kg in the assay with Mythimna separata [2] came to 100%.

With `CCc1ccc(C(=O)N(N(SOc2ccccc2Cl)C(=O)c2cc(C)cc(C)c2)C(C)(C)C)cc1`, the mortality at 2.5 mg/kg with Mythimna separata [1] stood at 80%. In addition, in the assay with Mythimna separata [2], the mortality at 5 mg/kg stood at 95%.

For `CCc1ccc(C(=O)N(N(SOc2ccccc2)C(=O)c2cc(C)cc(C)c2)C(C)(C)C)cc1`, the mortality at 2.5 mg/kg with Mythimna separata [1] came out at 70%. Besides, the mortality at 10 mg/kg in the assay on Mythimna separata [3] is 100%. Also, the mortality at 50 mg/kg in the assay on Mythimna separata [4] was 100%. In addition, the mortality at 5 mg/kg with Mythimna separata [2] was determined as 90%. For the same compound, the mortality at 25 mg/kg in the assay with Mythimna separata [5] is 100%.

Regarding `COc1cccc(C(=O)NN(C(=O)c2cc(C)cc(C)c2)C(C)(C)C)c1C` [METHOXYFENOZIDE], the mortality at 2.5 mg/kg in the assay with Mythimna separata [1] was determined as 100%. The mortality at 5 mg/kg in the assay with Mythimna separata [2] is 100%.

With `CC(C)(C)N(C(=O)c1ccc(Cl)cc1)N(SOc1ccc(Cl)cc1)C(=O)c1ccccc1`, in the assay on Mythimna separata [1], the mortality at 2.5 mg/kg amounted to 0%. Besides, in the assay on Mythimna separata [3], the mortality at 10 mg/kg turned out to be 100%. Besides, in the assay on Mythimna separata [2], the mortality at 5 mg/kg stood at 30%. Moreover, the mortality at 25 mg/kg in the assay with Mythimna separata [5] is 100%.

`CCc1ccc(C(=O)N(N(SOc2cccc(OC)c2)C(=O)c2cc(C)cc(C)c2)C(C)(C)C)cc1`: the mortality at 2.5 mg/kg in the assay with Mythimna separata [1] worked out at 50%. The mortality at 5 mg/kg in the assay on Mythimna separata [2] was determined as 100%.

On to `CC(C)(C)N(C(=O)c1ccccc1)N(SOc1ccccc1)C(=O)c1ccccc1`, for which the mortality at 10 mg/kg with Mythimna separata [3] came to 0%. Further, the mortality at 50 mg/kg in the assay with Mythimna separata [4] turned out to be 100%. Besides, the mortality at 25 mg/kg in the assay with Mythimna separata [5] was determined as 100%.

Source of the values: ChEMBL document CHEMBL3045981, “Synthesis and insecticidal activities of novel N-sulfenyl-N'-tert-butyl-N,N'-diacylhydrazines. 2. N-substituted phenoxysulfenate derivatives” (2008).
